In ChEMBL document CHEMBL1135021, “Biotinylated lithocholic acids for affinity chromatography of mammalian DNA polymerases alpha and beta” (Bioorg Med Chem Lett, 2002) one finds Ki and IC50 data, which are given here for four molecules.

The target in assay [1] is T1, DNA polymerase beta (Rattus norvegicus, UniProt P06766). Nature of the assay: Inhibition constant at a concentration of 10 uM on rat DNA polymerase beta as a function of nucleotide substrate concentration. The procedure, abridged:
(§1)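 Kinetic runs used calf thymus pol α or rat pol β (0.05 units each) preincubated with compound at 0 °C for 10 min in Tris–HCl pH 7.5/DTT/glycerol/EDTA buffer. Either poly(dA)/oligo(dT)12–18 (2/1) template-primer or dTTP substrate was varied. Km and Vmax came from double reciprocal plots, Ki from Dixon plots.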

Assay [2] addresses T1, DNA polymerase beta. Nature of the assay: Inhibition constant at a concentration of 10 uM on rat DNA polymerase beta as a function of template primer dose. The method, boiled down:
as §1

Assay [3] concerns the target Nucleic Acid. Nature of the assay: Inhibition constant at a concentration of 5 uM on calf DNA polymerase alpha as a function of template primer dose. It counts as nucleic-acid assay, Bos taurus. The procedure, abridged: as §1
The target in assay [4] is Nucleic Acid. Nature of the assay: Inhibitory effect on the activity of mammalian DNA polymerase alpha was determined by inhibitory dose curves. It counts as nucleic-acid assay, Bos taurus. The method, boiled down: (§2)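 Calf thymus pol α (immunoaffinity-purified) and rat pol β, 0.05 units each final, with poly(dA)/oligo(dT)12–18 (2/1) and dTTP. Compounds in DMSO, sonicated 30 s, then preincubated with enzyme at 0 °C for 10 min in 50 mM Tris–HCl pH 7.5, 1 mM DTT, 50% glycerol, 0.1 mM EDTA. Mixtures added to standard reactions; activity without compound taken as 100%. IC50 from dose–response curves.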

Assay [5] has as its target Nucleic Acid. Nature of the assay: Inhibition constant at a concentration of 5 uM on calf DNA polymerase alpha as a function of nucleotide substrate concentration. The format is nucleic-acid assay, Bos taurus. The method, boiled down: as §1
Assay [6] has as its target T1, DNA polymerase beta. Nature of the assay: Inhibitory effect on the activity of mammalian DNA polymerase beta was determined by inhibitory dose curves. The method, boiled down: as §2
Assay [7] addresses T1, DNA polymerase beta. Kind of assay: Inhibitory effect on the activity of rat DNA polymerase beta was determined by inhibitory dose curves. The method, boiled down: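 Rat DNA pol β, 0.05 units, with poly(dA)/oligo(dT)12-18 template-primer and dTTP substrate. Compounds in DMSO at various concentrations, sonicated 30 s, then preincubated with enzyme in 50 mM Tris–HCl pH 7.5, 1 mM DTT, 50% glycerol, 0.1 mM EDTA at 0 °C for 10 min before addition to the reaction mix. Activity without compound was set as 100%, and IC50 was read from dose–response curves.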

Assay [8] deals with T1, DNA polymerase beta. Kind of assay: Inhibition constant at a concentration of 5 uM on rat DNA polymerase beta as a function of nucleotide substrate concentration. The procedure, abridged:
(§3)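 Rat DNA pol β (0.05 units final) with poly(dA)/oligo(dT)12-18 (2/1) as template-primer and dTTP as nucleotide substrate. Inhibitor was dissolved in DMSO, sonicated 30 s, then preincubated with enzyme at 0 °C for 10 min in 50 mM Tris-HCl pH 7.5, 1 mM DTT, 50% glycerol and 0.1 mM EDTA. The mix was added to standard reactions with template-primer or dTTP varied. Ki came from double-reciprocal and Dixon plots.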

Assay [9] deals with T1, DNA polymerase beta. Kind of assay: Inhibition constant at a concentration of 5 uM on rat DNA polymerase beta as a function of template primer dose. The procedure, abridged:
as §3

Assay [10] deals with Nucleic Acid. Nature of the assay: Inhibitory effect on the activity of calf thymus DNA polymerase alpha was determined by inhibitory dose curves. The format is nucleic-acid assay, Bos taurus. The method, boiled down: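 Calf thymus DNA pol α (immunoaffinity-purified), 0.05 units, with poly(dA)/oligo(dT)12-18 template-primer and dTTP substrate. Compounds in DMSO at various concentrations, sonicated 30 s, then preincubated with enzyme in 50 mM Tris–HCl pH 7.5, 1 mM DTT, 50% glycerol, 0.1 mM EDTA at 0 °C for 10 min before addition to the reaction mix. Activity without compound was set as 100%, and IC50 was read from dose–response curves.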

Assay [11] concerns the target Nucleic Acid. Nature of the assay: Inhibition constant at a concentration of 25 uM on calf DNA polymerase alpha as a function of nucleotide substrate concentration. The format is nucleic-acid assay, Bos taurus. The procedure, abridged:
(§4)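 Calf thymus DNA pol α (immunoaffinity-purified), 0.05 units. Compound in DMSO, sonicated 30 s, preincubated with enzyme in 50 mM Tris–HCl pH 7.5, 1 mM DTT, 50% glycerol, 0.1 mM EDTA at 0 °C for 10 min. Activity measured varying poly(dA)/oligo(dT)12-18 (2/1) template-primer or dTTP nucleotide substrate. Km and Vmax were taken from double reciprocal plots and Ki from Dixon plots.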

Assay [12] addresses Nucleic Acid. Nature of the assay: Inhibition constant at a concentration of 25 uM on calf DNA polymerase alpha as a function of template primer dose. The format is nucleic-acid assay, Bos taurus. The method, boiled down: as §4

As for `C[C@H](CCC(=O)O)[C@H]1CC[C@H]2[C@@H]3CCC4C[C@@H](OC(=O)CCNC(=O)CCCCCNC(=O)CCCCCNC(=O)CCCCC5SCC6NC(=O)NC65)CC[C@]4(C)[C@H]3CC[C@]12C` (stereo partly specified), the Ki (in general, a dissociation constant, usually derived from enzyme kinetics or from competition with a known ligand) in assay [1] was 20.1 µM; in assay [2] it was 12.8 µM; in assay [3] it was 7.7 µM; in [5], 5.5 µM. Moreover, the IC50 (in general, the concentration that gives 50% inhibition) in assay [4] was found to be 10 µM; in assay [6], 32 µM.
Regarding `C[C@H](CCC(=O)O)[C@H]1CC[C@H]2[C@@H]3CCC4C[C@@H](O)CC[C@]4(C)[C@H]3CC[C@]12C` (stereo partly specified), the figures for the IC50 in [7] and in [10] were 11 µM and 40 µM, respectively. Moreover, the Ki in assay [8] was 6.6 µM; in [9] it was 4.7 µM; in [11] it was 22.5 µM; in [12], 15.3 µM.
As to `C[C@H](CCC(=O)O)[C@H]1CC[C@H]2[C@@H]3CCC4C[C@@H](OC(=O)CCNC(=O)CCCCC5SCC6NC(=O)NC65)CC[C@]4(C)[C@H]3CC[C@]12C` (stereo partly specified), the IC50 was 31 µM in assay [7] and 29 µM in [10].
In the same order, the values of `C[C@H](CCC(=O)O)[C@H]1CC[C@H]2[C@@H]3CCC4C[C@@H](OC(=O)CCNC(=O)CCCCCNC(=O)CCCCC5SCC6NC(=O)NC65)CC[C@]4(C)[C@H]3CC[C@]12C` (stereo partly specified) are 46 µM and 42 µM.
